From ChEMBL document CHEMBL1145951, “Phenethyl amides as novel noncovalent inhibitors of hepatitis C virus NS3/4A protease: discovery, initial SAR, and molecular modeling” (J Med Chem, 2003)
Starred links: 1 amine or outer side, 2 acyl side, 3 side chain; linkers in the order of their positions; H or OH if unused. Non-standard residues stand in square brackets, D forms with d. Residues, ends and D or L forms follow the SMILES beside them. ξ: configuration not given here. *: point of attachment. Dip = N[C@H](C(=O)O)C(c1ccccc1)c1ccccc1; X4 = O=C(C(=O)[*:2])[C@H](CC(F)F)N[*:1]; X1 = O=C(NOCc1ccccc1)[C@H](CC(F)F)N*; Abu(4,4-F2) = N[C@@H](CC(F)F)C(=O)O; N(Me)CH2CH2Ph = CN(CCc1ccccc1)*; Cha = N[C@@H](CC1CCCCC1)C(=O)O; NH(CH2)3Ph = c1ccc(CCCN*)cc1; NHPhenethyl = c1ccc(CCN*)cc1; X6 = c1ccc2c(c1)CC(N*)C2; ξE = NC(CCC(=O)O)C(=O)O; Cbz = O=C(OCc1ccccc1)*; Boc = CC(C)(C)OC(=O)*; NHBn = c1ccc(CN*)cc1; X2 = Clc1ccccc1CCN*; X5 = C1CCC(CCN*)CC1

How the values were obtained:
[1] = biological target: Hepatitis C virus serine protease, NS3/NS4A (Hepatitis C virus, UniProt D2K2A8+A3EZI9); experiment: (§1) Inhibitory activity against Hepatitis C NS3/NS4A protease; format: protein-complex assay, Hepacivirus hominis
Summary of the method: (§2)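 Enzyme was the HCV NS3 protease domain with an NS4A cofactor peptide. IC50 values are means of two independent experiments, or of three to four for some series.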

[2] = biological target: Hepatitis C virus serine protease, NS3/NS4A (Hepatitis C virus, UniProt A3EZI9+D2K2A8); experiment: as §1; format: protein-complex assay, Hepacivirus hominis; summary of the method: as §2
Neutrophil elastase = biological target: T1, Neutrophil elastase (Homo sapiens, UniProt P08246); experiment: Binding affinity for enzyme human leukocyte HLE
T1 sequence (P08246 whole entry): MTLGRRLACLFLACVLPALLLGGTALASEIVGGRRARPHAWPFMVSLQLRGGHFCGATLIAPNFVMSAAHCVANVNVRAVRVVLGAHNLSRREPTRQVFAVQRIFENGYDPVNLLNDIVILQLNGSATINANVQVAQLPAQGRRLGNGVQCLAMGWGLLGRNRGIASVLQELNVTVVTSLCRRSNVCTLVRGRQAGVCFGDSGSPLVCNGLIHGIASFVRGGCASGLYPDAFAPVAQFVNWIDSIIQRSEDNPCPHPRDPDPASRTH

NS3 [3] = biological target: T2, NS3 (Hepatitis C virus, UniProt A3EZJ3, K136M); experiment: Binding affinity for enzyme K136M; design: species or system Hepacivirus hominis
NS3 [4] = biological target: T3, NS3 (Hepatitis C virus, UniProt A3EZJ3, K136R); experiment: Binding affinity for enzyme K136R; design: species or system Hepacivirus hominis
NS3 [5] = biological target: T4, NS3 (Hepatitis C virus, UniProt A3EZJ3); experiment: Binding affinity for enzyme NS3 protease wild-type; design: species or system Hepacivirus hominis
Summary of the method: (§3)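 Protease domain of HCV NS3 with NS4A cofactor peptide. Ki found from steady-state kinetics as reversible competitive inhibition. A second Ki was calculated from pre-steady-state displacement of an active-site fluorescent probe, using k_off/k_on.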

NS3 [6] = biological target: T2, NS3; experiment: Binding affinity NS3 protease K136M; design: species or system Hepacivirus hominis
NS3 [7] = biological target: T3, NS3; experiment: Binding affinity for NS3 protease K136R; design: species or system Hepacivirus hominis
NS3 [8] = biological target: T4, NS3; experiment: Binding affinity for wild type NS3 protease; design: species or system Hepacivirus hominis; summary of the method: as §3

| SMILES | IC50 [2] [nM] | also measured |
| --- | --- | --- |
| CC(C)C[C@H](NC(=O)[C@@H](NC(=O)OC(C)(C)C)C(C)C)C(=O)N[C@@H](CC(F)F)C(=O)C(=O)O | – | IC50 [1]: 460 nM |
| CC(C)C[C@H](NC(=O)C(CCC(=O)O)NC(=O)OC(C)(C)C)C(=O)N[C@@H](CS)C(=O)NCCc1ccccc1 (stereo partly drawn) (Boc-[ξE]-Leu-Cys-NHPhenethyl) | 27000 | – |
| CC(C)C[C@H](NC(=O)C(CCC(=O)O)NC(=O)OC(C)(C)C)C(=O)N[C@@H](CS)C(=O)NCc1ccccc1 (stereo partly drawn) (Boc-[ξE]-Leu-Cys-NHBn) | > 200000 | – |
| CC(=O)N[C@@H](CC(=O)O)C(=O)N[C@@H](CCC(=O)O)C(=O)N[C@H](C(=O)N[C@@H](CCC(=O)O)C(=O)N[C@@H](CC1CCCCC1)C(=O)N[C@@H](CS)C(=O)N(C)CCc1ccccc1)C(c1ccccc1)c1ccccc1 (Ac-DE[Dip]E[Cha]C-{N(Me)CH2CH2Ph}) | 70000 | – |
| CC(C)COC(=O)NC(CCC(=O)O)C(=O)N[C@@H](CC(C)C)C(=O)NC(CS)C(=O)NCCc1cccc(C(=O)O)c1 (stereo partly specified) | 9200 | – |
| CC(=O)N[C@@H](CC(=O)O)C(=O)N[C@@H](CCC(=O)O)C(=O)N[C@H](C(=O)N[C@@H](CCC(=O)O)C(=O)N[C@@H](CC1CCCCC1)C(=O)N[C@@H](CC(F)F)C(=O)NCCc1ccccc1)C(c1ccccc1)c1ccccc1 (Ac-DE[Dip]E[Cha][Abu(4,4-F2)]-NHPhenethyl) | 4 | – |
| CC(C)COC(=O)NC(CCC(=O)O)C(=O)N[C@@H](CC(C)C)C(=O)NC(CS)C(=O)NCCc1ccc(C(=O)O)cc1Cl (stereo partly specified) | 700 | – |
| CC(C)C[C@H](NC(=O)C(CCC(=O)O)NC(=O)OC(C)(C)C)C(=O)NC(CC(F)F)C(=O)NCCc1ccccc1Cl (stereo partly specified) | – | Ki (Neutrophil elastase): > 100000 nM; Ki (NS3 [3]): 13500 nM; Ki (NS3 [4]): 8300 nM; Ki (NS3 [5]): 7300 nM |
| CC(C)COC(=O)NC(CCC(=O)O)C(=O)N[C@@H](CC(C)C)C(=O)NC(CS)C(=O)NCCc1ccccc1 (stereo partly specified) | 19000 | – |
| CC(C)C[C@H](NC(=O)[C@@H](NC(=O)OCc1ccccc1)C(C)C)C(=O)N[C@@H](CS)C(=O)NCCc1ccccc1 (Cbz-Val-Leu-Cys-NHPhenethyl) | > 400000 | – |
| CC(=O)N[C@@H](CC(=O)O)C(=O)N[C@@H](CCC(=O)O)C(=O)N[C@H](C(=O)N[C@@H](CCC(=O)O)C(=O)N[C@@H](CC1CCCCC1)C(=O)N[C@@H](CS)C(=O)NCCCc1ccccc1)C(c1ccccc1)c1ccccc1 (Ac-DE[Dip]E[Cha]C-{NH(CH2)3Ph}) | 210 | – |
| CC(C)COC(=O)NC(CCC(=O)O)C(=O)N[C@@H](CC(C)C)C(=O)NC(CS)C(=O)NCCc1ccccc1C(=O)O (stereo partly specified) | > 100000 | – |
| CC(=O)N[C@@H](CC(=O)O)C(=O)N[C@@H](CCC(=O)O)C(=O)N[C@H](C(=O)N[C@@H](CCC(=O)O)C(=O)N[C@@H](CC1CCCCC1)C(=O)N[C@@H](CC(F)F)C(=O)O)C(c1ccccc1)c1ccccc1 (Ac-DE[Dip]E[Cha][Abu(4,4-F2)]-OH) | 40 | – |
| CC(=O)N[C@@H](CC(=O)O)C(=O)N[C@@H](CCC(=O)O)C(=O)N[C@H](C(=O)N[C@@H](CCC(=O)O)C(=O)N[C@@H](CC1CCCCC1)C(=O)N[C@@H](CS)C(=O)NCCc1ccccc1)C(c1ccccc1)c1ccccc1 (Ac-DE[Dip]E[Cha]C-NHPhenethyl) | 7 | – |
| CC(C)COC(=O)NC(C(=O)N[C@@H](CC(C)C)C(=O)NC(CC(F)F)C(=O)NCCc1ccc(C(=O)O)cc1Cl)C(C)C (stereo partly specified) | – | Ki (NS3 [6]): 4000 nM; Ki (NS3 [7]): 2300 nM; Ki (NS3 [8]): 2100 nM |
| CC(C)COC(=O)NC(CCC(=O)O)C(=O)N[C@@H](CC(C)C)C(=O)NC(CC(F)F)C(=O)NCCc1ccc(C(=O)O)cc1Cl (stereo partly specified) | – | Ki (Neutrophil elastase): > 100000 nM; Ki (NS3 [3]): 1300 nM; Ki (NS3 [4]): 900 nM; Ki (NS3 [5]): 600 nM |
| CC(=O)N[C@@H](CC(=O)O)C(=O)N[C@@H](CCC(=O)O)C(=O)N[C@H](C(=O)N[C@@H](CCC(=O)O)C(=O)N[C@@H](CC1CCCCC1)C(=O)N[C@@H](CS)C(=O)NCCC1CCCCC1)C(c1ccccc1)c1ccccc1 (Ac-DE[Dip]E[Cha]C-X5) | 1540 | – |
| COC(=O)c1ccc(CCNC(=O)C(CS)NC(=O)[C@H](CC(C)C)NC(=O)C(CCC(=O)O)NC(=O)OCC(C)C)cc1 (stereo partly specified) | 17000 | – |
| CC(=O)N[C@@H](CC(=O)O)C(=O)N[C@@H](CCC(=O)O)C(=O)N[C@H](C(=O)N[C@@H](CCC(=O)O)C(=O)N[C@@H](CC1CCCCC1)C(=O)N[C@@H](CS)C(=O)NC1Cc2ccccc2C1)C(c1ccccc1)c1ccccc1 (Ac-DE[Dip]E[Cha]C-X6) | 1700 | – |
| CC(=O)N[C@@H](CC(=O)O)C(=O)N[C@@H](CCC(=O)O)C(=O)N[C@H](C(=O)N[C@@H](CCC(=O)O)C(=O)N[C@@H](CC1CCCCC1)C(=O)N[C@@H](CS)C(=O)NCc1ccccc1)C(c1ccccc1)c1ccccc1 (Ac-DE[Dip]E[Cha]C-NHBn) | 250 | – |
| CC(=O)N[C@@H](CC(=O)O)C(=O)N[C@@H](CCC(=O)O)C(=O)N[C@H](C(=O)N[C@@H](CCC(=O)O)C(=O)N[C@@H](CC1CCCCC1)C(=O)N[C@@H](CC(F)F)C(=O)NOCc1ccccc1)C(c1ccccc1)c1ccccc1 (Ac-DE[Dip]E[Cha]-X1) | 40 | – |
| COC(=O)c1cccc(CCNC(=O)C(CS)NC(=O)[C@H](CC(C)C)NC(=O)C(CCC(=O)O)NC(=O)OCC(C)C)c1 (stereo partly specified) | 25000 | – |
| CC(C)C[C@H](NC(=O)[C@H](CCC(=O)O)NC(=O)OC(C)(C)C)C(=O)N[C@@H](CS)C(=O)O (Boc-Glu-Leu-Cys-OH) | > 200000 | – |
| CC(C)C[C@H](NC(=O)C(CCC(=O)O)NC(=O)OC(C)(C)C)C(=O)N[C@@H](CS)C(=O)NCCc1ccccc1Cl (stereo partly specified) | 6500 | – |
| CC(=O)N[C@@H](CC(=O)O)C(=O)N[C@@H](CCC(=O)O)C(=O)N[C@H](C(=O)N[C@@H](CCC(=O)O)C(=O)N[C@@H](CC1CCCCC1)C(=O)N[C@@H](CC(F)F)C(=O)C(=O)NCc1ccccc1)C(c1ccccc1)c1ccccc1 (Ac-DE[Dip]E[Cha][X4]-NHBn) | 2 | – |
| COC(=O)c1ccccc1CCNC(=O)C(CS)NC(=O)[C@H](CC(C)C)NC(=O)C(CCC(=O)O)NC(=O)OCC(C)C (stereo partly specified) | 54000 | – |
| CC(=O)N[C@@H](CC(=O)O)C(=O)N[C@@H](CCC(=O)O)C(=O)N[C@H](C(=O)N[C@@H](CCC(=O)O)C(=O)N[C@@H](CC1CCCCC1)C(=O)N[C@@H](CS)C(=O)NCCc1ccccc1Cl)C(c1ccccc1)c1ccccc1 (Ac-DE[Dip]E[Cha]C-X2) | 2 | – |
| COC(=O)c1ccc(CCNC(=O)C(CS)NC(=O)[C@H](CC(C)C)NC(=O)C(CCC(=O)O)NC(=O)OCC(C)C)c(Cl)c1 (stereo partly specified) | 3200 | – |
